Measured values as given in ChEMBL document CHEMBL4359928, “Scaffold Morphing To Identify Novel DprE1 Inhibitors with Antimycobacterial Activity” (ACS Med Chem Lett, 2019).
Values after ≈ are worked out from the molar mass of the structure shown.

Key:
[1] = tested on: Mycobacterium tuberculosis; assay: Antimycobacterial activity against Mycobacterium tuberculosis H37Rv assessed as reduction in bacterial cell growth by resazurin reduction method; format: functional
[2] = Inhibition of DprE1 in Mycobacterium tuberculosis
[3] = tested on: Mycobacterium tuberculosis; assay: Bactericidal activity against Mycobacterium tuberculosis infected in human THP1 cells assessed as reduction in colony forming unit at antimycobacterial MIC incubated for 7 days; format: functional
[4] = molecular target: Voltage-gated inwardly rectifying potassium channel KCNH2 (Homo sapiens, UniProt Q12809); assay: Inhibition of human ERG
Voltage-gated inwardly rectifying potassium channel KCNH2, sequence (Q12809 whole entry): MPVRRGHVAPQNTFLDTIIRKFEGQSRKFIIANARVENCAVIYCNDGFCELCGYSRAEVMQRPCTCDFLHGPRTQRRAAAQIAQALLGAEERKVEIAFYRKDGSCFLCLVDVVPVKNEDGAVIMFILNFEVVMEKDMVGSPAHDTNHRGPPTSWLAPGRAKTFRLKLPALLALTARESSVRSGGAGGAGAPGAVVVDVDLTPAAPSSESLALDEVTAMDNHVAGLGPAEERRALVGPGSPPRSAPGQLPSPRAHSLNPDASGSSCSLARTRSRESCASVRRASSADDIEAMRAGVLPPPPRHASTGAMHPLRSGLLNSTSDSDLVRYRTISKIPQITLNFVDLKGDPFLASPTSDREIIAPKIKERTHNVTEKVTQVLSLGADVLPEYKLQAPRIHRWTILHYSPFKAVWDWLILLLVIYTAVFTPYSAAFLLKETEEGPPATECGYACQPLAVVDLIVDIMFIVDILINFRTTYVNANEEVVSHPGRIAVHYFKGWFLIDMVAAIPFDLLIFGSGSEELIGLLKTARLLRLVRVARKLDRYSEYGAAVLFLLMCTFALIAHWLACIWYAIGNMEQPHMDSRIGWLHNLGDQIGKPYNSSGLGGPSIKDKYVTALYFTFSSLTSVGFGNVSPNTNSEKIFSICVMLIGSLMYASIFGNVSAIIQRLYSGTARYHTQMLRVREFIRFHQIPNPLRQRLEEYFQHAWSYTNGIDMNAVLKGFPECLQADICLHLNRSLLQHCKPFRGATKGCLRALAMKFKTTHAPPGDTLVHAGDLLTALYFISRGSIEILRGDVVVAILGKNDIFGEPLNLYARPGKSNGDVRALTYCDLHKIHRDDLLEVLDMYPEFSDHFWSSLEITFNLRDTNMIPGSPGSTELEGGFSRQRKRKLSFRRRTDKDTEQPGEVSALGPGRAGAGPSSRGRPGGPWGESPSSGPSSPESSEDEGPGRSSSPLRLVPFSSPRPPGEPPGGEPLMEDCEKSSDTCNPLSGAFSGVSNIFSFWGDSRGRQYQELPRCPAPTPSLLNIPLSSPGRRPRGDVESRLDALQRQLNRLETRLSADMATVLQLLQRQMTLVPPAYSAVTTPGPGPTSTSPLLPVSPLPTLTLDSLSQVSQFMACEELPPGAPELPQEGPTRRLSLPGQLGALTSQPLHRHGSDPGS

[5] = Aqueous solubility of DMSO-dried solid compounds; format: physicochemical; conditions: buffer
[6] = Toxicity in BALB/c mouse infected with Mycobacterium tuberculosis H37Rv assessed as organ weight loss at 10 to 30 mg/kg, po administered for 4 weeks starting from day 28 infection; format: organism-based; conditions: in vivo, 672 h
Summary of the method: (§1)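 Infected BALB/c mice received repeated oral dosing for 4 weeks in the chronic efficacy study. Adverse events were assessed as body weight loss, organ weight loss and gross pathology.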

[7] = AUC (0 to infinity) in BALB/c mouse infected with Mycobacterium tuberculosis H37Rv at 10 mg/kg, po administered for 4 weeks starting from day 28 post infection; format: ADME, organism-based; parameters: dose 10 mg/kg, time infinity, route oral; conditions: in vivo
Summary of the method: (§2)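 Male BALB/c mice with chronic TB, aerosol-infected, given 10 or 30 mg/kg orally in multiple doses over a 4-week course that began 28 days post-infection. Plasma concentration–time profiles were taken from infected animals. PK parameters are reported as mean ± SD, n = 3.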

[8] = Permeability across basolateral to apical side in human Caco2 cells; format: ADME, cell-based; conditions: Caco-2, read-out: permeability
[9] = Permeability across apical to basolateral side in human Caco2 cells; format: ADME, cell-based; conditions: Caco-2, read-out: permeability
[10] = Oral bioavailability in rat; format: ADME, organism-based; conditions: in vivo
[11] = tested on: Pseudomonas putida; assay: Antibacterial activity against Pseudomonas putida; format: functional
[12] = tested on: Mycobacterium tuberculosis; assay: Antimycobacterial activity against Mycobacterium tuberculosis H37Rv infected in BALB/c mouse assessed as reduction in bacterial burden in mouse spleen at 30 mg/kg, po administered for 4 weeks starting from day 28 post infection; format: functional
Summary of the method: (§3)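 Chronic TB model in BALB/c mice infected by the aerosol route. Oral treatment began 28 days post-infection and ran 4 weeks. Bacterial burden was read as log10 CFU in lungs and spleen.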

[13] = tested on: Corynebacterium glutamicum; assay: Antibacterial activity against Corynebacterium glutamicum; format: functional
[14] = tested on: Rhodococcus; assay: Antibacterial activity against Rhodococcus sps; format: functional
[15] = Cmax in BALB/c mouse infected with Mycobacterium tuberculosis H37Rv at 10 mg/kg, po administered for 4 weeks starting from day 28 post infection; format: ADME, organism-based; parameters: dose 10 mg/kg, route oral; conditions: in vivo; summary of the method: as §2
[16] = molecular target: Cytochrome P450 2C19 (Homo sapiens, UniProt P33261); assay: Inhibition of CYP2C19 (unknown origin); format: ADME
Cytochrome P450 2C19, sequence (P33261 whole entry): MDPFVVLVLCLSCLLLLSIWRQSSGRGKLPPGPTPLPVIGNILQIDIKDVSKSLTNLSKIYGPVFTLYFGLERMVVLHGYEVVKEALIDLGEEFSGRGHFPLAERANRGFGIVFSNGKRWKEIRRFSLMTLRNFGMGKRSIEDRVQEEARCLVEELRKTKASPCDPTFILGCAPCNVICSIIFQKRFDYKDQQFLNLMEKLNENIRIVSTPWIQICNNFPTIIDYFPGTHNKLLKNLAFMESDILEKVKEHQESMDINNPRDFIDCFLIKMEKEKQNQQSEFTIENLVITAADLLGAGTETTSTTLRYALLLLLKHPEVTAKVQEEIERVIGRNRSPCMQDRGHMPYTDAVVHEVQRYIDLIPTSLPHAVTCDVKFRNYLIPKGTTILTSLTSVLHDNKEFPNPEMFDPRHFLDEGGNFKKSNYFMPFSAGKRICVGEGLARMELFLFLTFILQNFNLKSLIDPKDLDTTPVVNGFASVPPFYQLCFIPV

[17] = Toxicity in BALB/c mouse infected with Mycobacterium tuberculosis H37Rv assessed as gross pathology at 10 to 30 mg/kg, po administered for 4 weeks starting from day 28 infection; format: organism-based; conditions: in vivo, 672 h; summary of the method: as §1
[18] = tested on: Escherichia coli; assay: Antibacterial activity against Escherichia coli; format: functional
[19] = tested on: Mycobacterium tuberculosis; assay: Bactericidal activity against Mycobacterium tuberculosis infected in mouse assessed as reduction in colony forming unit at 1 to 2 times of antimycobacterial MIC incubated for 10 days; format: functional
[20] = tested on: Enterococcus faecalis; assay: Antibacterial activity against Enterococcus faecalis; format: functional
[21] = tested on: Corynebacterium pseudodiphtheriticum; assay: Antibacterial activity against Corynebacterium pseudodiphtheria; format: functional
[22] = tested on: Mycolicibacterium smegmatis; assay: Antimycobacterial activity against Mycobacterium smegmatis mc2 155 assessed as reduction in bacterial cell growth by resazurin reduction method; format: functional
[23] = tested on: Corynebacterium pseudotuberculosis; assay: Antibacterial activity against Corynebacterium pseudotuberculosis; format: functional
[24] = tested on: Mycobacterium tuberculosis; assay: Antimycobacterial activity against Mycobacterium tuberculosis H37Rv infected in BALB/c mouse assessed as reduction in bacterial burden in mouse lung at 30 mg/kg, po administered for 4 weeks starting from day 28 post infection; format: functional; summary of the method: as §3
[25] = tested on: Bacillus subtilis; assay: Antibacterial activity against Bacillus subtilis; format: functional
[26] = tested on: Pseudomonas aeruginosa; assay: Antibacterial activity against Pseudomonas aeruginosa; format: functional
[27] = tested on: Prescottella equi; assay: Antibacterial activity against Rhodococcus equi; format: functional; conditions: Rhodococcus (subgen. Prescottella) equi
[28] = Tmax in BALB/c mouse infected with Mycobacterium tuberculosis H37Rv at 10 mg/kg, po administered for 4 weeks starting from day 28 post infection; format: ADME, organism-based; conditions: in vivo; summary of the method: as §2
[29] = tested on: Listeria monocytogenes; assay: Antibacterial activity against Listeria monocytogenes; format: functional
[30] = AUC (0 to infinity) in BALB/c mouse infected with Mycobacterium tuberculosis H37Rv at 30 mg/kg, po administered for 4 weeks starting from day 28 post infection; format: ADME, organism-based; parameters: dose 30 mg/kg, route oral, time infinity; conditions: in vivo; summary of the method: as §2
[31] = tested on: Proteus vulgaris; assay: Antibacterial activity against Proteus vulgaris; format: functional
[32] = Cmax in BALB/c mouse infected with Mycobacterium tuberculosis H37Rv at 30 mg/kg, po administered for 4 weeks starting from day 28 post infection; format: ADME, organism-based; parameters: dose 30 mg/kg, route oral; conditions: in vivo; summary of the method: as §2
[33] = Tmax in mouse at MIC in presence of CYP pan inhibitor 1-aminobenzotriazole; format: ADME; conditions: in vivo
[34] = Toxicity in BALB/c mouse infected with Mycobacterium tuberculosis H37Rv assessed as body weight loss at 10 to 30 mg/kg, po administered for 4 weeks starting from day 28 infection; format: organism-based; conditions: in vivo, 672 h; summary of the method: as §1
[35] = Tmax in BALB/c mouse infected with Mycobacterium tuberculosis H37Rv at 30 mg/kg, po administered for 4 weeks starting from day 28 post infection; format: ADME, organism-based; conditions: in vivo; summary of the method: as §2
[36] = Half life in BALB/c mouse infected with Mycobacterium tuberculosis H37Rv at 30 mg/kg, po administered for 4 weeks starting from day 28 post infection; format: ADME, organism-based; conditions: in vivo; summary of the method: as §2
[37] = Lipophilicity, logD of compound; format: physicochemical; conditions: octanol/water
[38] = molecular target: Cytochrome P450 2D6 (Homo sapiens, UniProt P10635); assay: Inhibition of CYP2D6 (unknown origin); format: ADME
Cytochrome P450 2D6, sequence (P10635 whole entry): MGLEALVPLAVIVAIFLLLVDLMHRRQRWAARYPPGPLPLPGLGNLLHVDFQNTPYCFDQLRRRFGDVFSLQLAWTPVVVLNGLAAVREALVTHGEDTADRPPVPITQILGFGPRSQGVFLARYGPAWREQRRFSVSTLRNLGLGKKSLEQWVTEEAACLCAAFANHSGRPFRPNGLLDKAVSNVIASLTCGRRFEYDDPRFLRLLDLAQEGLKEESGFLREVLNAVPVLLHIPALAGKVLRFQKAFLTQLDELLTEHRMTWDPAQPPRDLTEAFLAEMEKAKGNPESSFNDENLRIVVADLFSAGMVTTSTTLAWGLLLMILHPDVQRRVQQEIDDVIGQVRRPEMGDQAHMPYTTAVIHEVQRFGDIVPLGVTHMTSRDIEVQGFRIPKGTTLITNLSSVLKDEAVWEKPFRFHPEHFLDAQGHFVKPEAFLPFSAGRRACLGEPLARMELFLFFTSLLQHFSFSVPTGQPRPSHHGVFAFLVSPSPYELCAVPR

[39] = molecular target: Cytochrome P450 3A4 (Homo sapiens, UniProt P08684); assay: Inhibition of CYP3A4 (unknown origin); format: ADME
Cytochrome P450 3A4, sequence (P08684 whole entry): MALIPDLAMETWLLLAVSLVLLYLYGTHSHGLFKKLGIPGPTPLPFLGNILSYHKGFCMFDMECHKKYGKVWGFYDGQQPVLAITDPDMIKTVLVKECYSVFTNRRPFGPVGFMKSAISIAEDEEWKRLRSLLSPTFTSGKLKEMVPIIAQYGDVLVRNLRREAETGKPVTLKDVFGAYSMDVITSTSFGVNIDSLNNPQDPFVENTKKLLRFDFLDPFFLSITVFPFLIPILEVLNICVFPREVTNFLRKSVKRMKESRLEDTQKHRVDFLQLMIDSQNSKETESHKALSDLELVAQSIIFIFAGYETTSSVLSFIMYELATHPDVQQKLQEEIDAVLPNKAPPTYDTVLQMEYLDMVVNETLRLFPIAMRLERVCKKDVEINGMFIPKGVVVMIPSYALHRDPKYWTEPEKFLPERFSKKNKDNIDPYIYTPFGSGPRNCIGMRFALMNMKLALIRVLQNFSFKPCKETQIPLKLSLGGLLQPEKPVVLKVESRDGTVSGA

[40] = Protein binding in human plasma assessed as free fraction; format: ADME, cell-free
[41] = molecular target: Cytochrome P450 1A2 (Homo sapiens, UniProt P05177); assay: Inhibition of CYP1A2 (unknown origin); format: ADME
Cytochrome P450 1A2, sequence (P05177 whole entry): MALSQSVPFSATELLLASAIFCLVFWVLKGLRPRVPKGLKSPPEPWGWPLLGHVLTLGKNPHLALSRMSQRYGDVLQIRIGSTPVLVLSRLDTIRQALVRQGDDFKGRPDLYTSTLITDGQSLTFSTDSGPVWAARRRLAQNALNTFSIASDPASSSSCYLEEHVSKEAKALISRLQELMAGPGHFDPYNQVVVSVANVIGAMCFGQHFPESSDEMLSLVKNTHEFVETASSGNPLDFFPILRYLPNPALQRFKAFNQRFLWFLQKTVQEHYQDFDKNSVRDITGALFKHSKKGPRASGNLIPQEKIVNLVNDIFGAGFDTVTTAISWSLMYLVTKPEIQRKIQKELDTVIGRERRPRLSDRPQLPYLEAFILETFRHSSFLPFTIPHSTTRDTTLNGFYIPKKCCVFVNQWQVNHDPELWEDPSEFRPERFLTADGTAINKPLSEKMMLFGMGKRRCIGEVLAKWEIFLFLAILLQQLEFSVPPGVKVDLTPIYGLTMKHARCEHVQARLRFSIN

[42] = tested on: Nocardia farcinica; assay: Antibacterial activity against Nocardia farcinica; format: functional
[43] = Clearance in rat; format: ADME; conditions: in vivo
[44] = tested on: Staphylococcus aureus; assay: Antibacterial activity against Staphylococcus aureus; format: functional
[45] = molecular target: Cytochrome P450 2C9 (Homo sapiens, UniProt P11712); assay: Inhibition of CYP2C9 (unknown origin); format: ADME
Cytochrome P450 2C9, sequence (P11712 whole entry): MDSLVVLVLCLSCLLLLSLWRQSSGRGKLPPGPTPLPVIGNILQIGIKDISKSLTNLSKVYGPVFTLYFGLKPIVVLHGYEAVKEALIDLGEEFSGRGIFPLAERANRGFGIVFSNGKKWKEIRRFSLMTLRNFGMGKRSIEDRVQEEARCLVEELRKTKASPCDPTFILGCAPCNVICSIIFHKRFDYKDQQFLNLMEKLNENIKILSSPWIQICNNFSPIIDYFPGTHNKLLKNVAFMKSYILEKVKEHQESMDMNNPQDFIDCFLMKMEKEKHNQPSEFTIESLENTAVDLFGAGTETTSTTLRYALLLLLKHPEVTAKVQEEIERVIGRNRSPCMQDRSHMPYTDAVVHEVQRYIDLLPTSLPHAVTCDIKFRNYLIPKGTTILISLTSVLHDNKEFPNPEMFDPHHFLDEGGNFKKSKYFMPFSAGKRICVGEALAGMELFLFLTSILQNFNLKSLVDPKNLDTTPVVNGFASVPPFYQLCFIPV

[46] = Half life in BALB/c mouse infected with Mycobacterium tuberculosis H37Rv at 10 mg/kg, po administered for 4 weeks starting from day 28 post infection; format: ADME, organism-based; conditions: in vivo; summary of the method: as §2
[47] = tested on: Mycobacterium tuberculosis; assay: Bactericidal activity against Mycobacterium tuberculosis; format: functional
[48] = Mycobacterium tuberculosis, H37Rv, read-out: MIC

## Cc1cc(C(=O)NCCF)c2ncn(Cc3ncnc(OC(F)F)c3C)c2c1
[1]; [48]
  MIC: < 0.39 µM
[2]
  IC50: 16 nM

## COc1cc(C(=O)NCCF)c2ncn(Cc3ncnc(OC)c3C)c2c1
[1]; [48]
  MIC: < 0.39 µM
[2]
  IC50: 5 nM

## Cc1cc(C(=O)NCC(F)F)c2ncn(Cc3ncnc(N(C)C)c3C)c2c1
[1]; [48]
  MIC: < 0.39 µM
[2]
  IC50: 4 nM

## COc1cc(C(=O)NCC(F)F)c2ncn(Cc3ncnc(N(C)C)c3C)c2c1
[1]; [48]
  MIC: < 0.39 µM
[2]
  IC50: 9 nM

## COc1ncnc(Cn2cnc3c(C(=O)NCCF)cccc32)c1C
[3]
  Activity: 1 log10CFU
[4]
  IC50: > 33000 nM
[5]
  solubility: 152 µM (≈ 52.2 µg/mL)
[6]
  Activity: Non-Toxic
[7]
  AUC(0-inf): 13.5 µM·h
[8]
  Papp B→A: 14 ×10⁻⁶ cm/s
[9]
  Papp A→B: 37 ×10⁻⁶ cm/s
[10]
  bioavailability: 114%
[11]
  MIC: > 200 µM
[12]
  Activity: 1 log10CFU
[13]
  MIC: > 200 µM
[14]
  MIC: > 200 µM
[15]
  Cmax: 5.1 µM
[16]
  IC50: > 50000 nM
[17]
  Activity: Non-Toxic
[1]; [48]
  MIC: 1.56 to 3.12 µM (≈ 0.536 to 1.07 µg/mL)
[18]
  MIC: > 200 µM
[19]
  Activity: >3 log10CFU
[20]
  MIC: > 200 µM
[21]
  MIC: > 200 µM
[22]
  MIC: 0.78 to 1.56 µM (≈ 0.268 to 0.536 µg/mL)
[23]
  MIC: > 200 µM
[24]
  Activity: 1.5 log10CFU
[25]
  MIC: > 200 µM
[26]
  MIC: > 200 µM
[27]
  MIC: > 200 µM
[28]
  Tmax: 2 h
[29]
  MIC: > 200 µM
[30]
  AUC(0-inf): 78.6 µM·h
[31]
  MIC: > 200 µM
[32]
  Cmax: 18.3 µM
[33]
  Tmax: 6 to 10 h
[34]
  Activity: Non-Toxic
[35]
  Tmax: 3 h
[2]
  IC50: 34 nM
[36]
  half-life: 5.9 h
[37]
  logD: 1.9
[38]
  IC50: > 50000 nM
[39]
  IC50: > 50000 nM
[40]
  fraction unbound: 0.32
[41]
  IC50: > 50000 nM
[42]
  MIC: > 200 µM
[43]
  clearance: 48 mL/min/kg
[44]
  MIC: > 200 µM
[45]
  IC50: > 50000 nM
[46]
  half-life: 4.5 h
[47]
  MBC: 1.56 µM (≈ 0.536 µg/mL)

## COc1cc(C(=O)NCCF)c2ncn(Cc3ncnc(N(C)C)c3C)c2c1
[4]
  IC50: > 33000 nM
[5]
  solubility: > 1000 µM
[8]
  Papp B→A: 22 ×10⁻⁶ cm/s
[9]
  Papp A→B: 26 ×10⁻⁶ cm/s
[16]
  IC50: > 50000 nM
[1]; [48]
  MIC: < 0.39 µM
[2]
  IC50: 16 nM
[37]
  logD: 2 to 2.1
[38]
  IC50: > 50000 nM
[39]
  IC50: > 50000 nM
[40]
  fraction unbound: 0.31
[41]
  IC50: > 50000 nM
[45]
  IC50: > 50000 nM

## Cc1cc(C(=O)NCCF)c2ncn(Cc3ncnc(N(C)C)c3C)c2c1
[1]; [48]
  MIC: < 0.39 µM
[2]
  IC50: 9 nM

## COc1ncnc(Cn2cnc3c(C(=O)NCCF)cc(C)cc32)c1C
[1]; [48]
  MIC: 0.78 µM (≈ 0.279 µg/mL)
[2]
  IC50: 8 nM

## COc1cc(C(=O)NCC(F)F)c2ncn(Cc3ncnc(OC(F)F)c3C)c2c1
[1]; [48]
  MIC: < 0.39 µM
[2]
  IC50: 5 nM

## C[C@H]1COC2(CCN(c3nc(=O)c4cc(C(F)(F)F)cc([N+](=O)[O-])c4s3)CC2)O1 [BTZ-043]
[1]; [48]
  MIC: 0.003 to 0.006 µM (≈ 0.00129 to 0.00259 µg/mL)

## NNC(=O)c1ccncc1 [ISONIAZID]
[1]; [48]
  MIC: 0.44 µM (≈ 0.0603 µg/mL)

## CO[C@H]1/C=C/O[C@@]2(C)Oc3c(C)c(O)c4c(O)c(c(/C=N/N5CCN(C)CC5)c(O)c4c3C2=O)NC(=O)/C(C)=C\C=C\[C@H](C)[C@H](O)[C@@H](C)[C@@H](O)[C@@H](C)[C@H](OC(C)=O)[C@@H]1C [RIFAMPIN]
[1]; [48]
  MIC: 0.01 µM (≈ 0.00823 µg/mL)

## COc1ncnc(Cn2cc(C(=O)NCCO)c3ncc(C)cc32)c1C [TBA-7371]
[1]
  MIC: 0.78 µM (≈ 0.277 µg/mL)
[43]
  clearance: 27 mL/min/kg
[47]
  MBC: 1.56 µM (≈ 0.554 µg/mL)
